# Measurements taken from ChEMBL document CHEMBL2150921, “Synthesis, structure-activity relationships, and docking studies of N-phenylarylformamide derivatives (PAFAs) as non-nucleoside HIV reverse transcriptase inhibitors” (Eur J Med Chem, 2012).
# System: Human immunodeficiency virus 1
# Assay: Antiviral activity against wild type HIV1 3B infected in human C8166 cells assessed as protection against virus-induced cytopathic effect after 3 days by syncytium reduction assay
# Format: functional, organism-based
# Conditions: Human immunodeficiency virus 1, 3B, C8166, 72 h
# Procedure, shortened: (§1)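 C8166 cells (4 × 10⁵/mL) infected at MOI 0.06 in presence of graded compound concentrations; AZT and GW678248 as drug controls. After 3 days culture, syncytia (multinucleated giant cells) counted under inverted microscope; EC50 taken as concentration blocking 50% syncytium formation. Mean of at least two separate experiments.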
row,Structure (SMILES),EC50 [µM]
1,Cc1ccc(C(=O)Nc2cc(Cl)ccc2OCC(=O)Nc2ccc(S(N)(=O)=O)cc2C)cc1C,0.00032
2,Cc1cc(C)cc(C(=O)Nc2cc(Cl)ccc2OCC(=O)Nc2ccc(S(N)(=O)=O)cc2C)c1,0.00116
3,Cc1cc(S(N)(=O)=O)ccc1NC(=O)COc1ccc(Cl)cc1NC(=O)c1ccc(Cl)cc1Cl,0.00297
4,Cc1cc(S(N)(=O)=O)ccc1NC(=O)COc1ccc(Cl)cc1NC(=O)c1cc(Cl)ccc1Cl,0.00234
5,Cc1cc(S(N)(=O)=O)ccc1NC(=O)COc1ccc(Cl)cc1NC(=O)c1ccc(Cl)c(Cl)c1,0.0514
6,Cc1cc(S(N)(=O)=O)ccc1NC(=O)COc1ccc(Cl)cc1NC(=O)c1cc(Cl)cc(Cl)c1,0.00027
7,Cc1cc(S(N)(=O)=O)ccc1NC(=O)COc1ccc(Cl)cc1NC(=O)c1cc(Cl)cc(Br)c1,3.09
8,Cc1cc(S(N)(=O)=O)ccc1NC(=O)COc1ccc(Cl)cc1NC(=O)c1cc(Br)cc(Br)c1,0.0459
9,Cc1cc(S(N)(=O)=O)ccc1NC(=O)COc1ccc(Cl)cc1NC(=O)c1cc(Cl)cc(C#N)c1,0.00096
10,Cc1cc(S(N)(=O)=O)ccc1NC(=O)COc1ccc(Cl)cc1NC(=O)/C=C/c1ccccc1,95.4
11,Cc1cc(S(N)(=O)=O)ccc1NC(=O)COc1ccc(Cl)cc1NC(=O)Cc1c(Cl)cccc1Cl,249
12,Cc1cc(S(N)(=O)=O)ccc1NC(=O)COc1ccc(Cl)cc1NC(=O)c1cccc2ccccc12,0.109
13,Cc1cc(S(N)(=O)=O)ccc1NC(=O)COc1ccc(Cl)cc1NC(=O)c1ccc2ccccc2c1,0.101

# System: not listed separately
# Assay: Therapeutic index, ratio of CC50 for human C8166 cells to EC50 for HIV1 A17 harbouring RT K103N/Y181C mutant infected in human C8166 cells
# Format: cell-based
# Conditions: read-out: Ratio CC50/EC50
# Procedure, shortened: (§2)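 CC50 from MTT assay on uninfected C8166 cells (A570/630, dose-response curve, 50% viable cell reduction) divided by EC50 from 3-day syncytium reduction assay in C8166 cells (4 × 10⁵/mL) infected at M.O.I 0.06; syncytia scored microscopically. Values are means of at least two separate experiments.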
row,Structure (SMILES),selectivity ratio
1,Cc1ccc(C(=O)Nc2cc(Cl)ccc2OCC(=O)Nc2ccc(S(N)(=O)=O)cc2C)cc1C,836
2,Cc1cc(C)cc(C(=O)Nc2cc(Cl)ccc2OCC(=O)Nc2ccc(S(N)(=O)=O)cc2C)c1,110
3,Cc1cc(S(N)(=O)=O)ccc1NC(=O)COc1ccc(Cl)cc1NC(=O)c1ccc(Cl)cc1Cl,187
4,Cc1cc(S(N)(=O)=O)ccc1NC(=O)COc1ccc(Cl)cc1NC(=O)c1cc(Cl)ccc1Cl,100
5,Cc1cc(S(N)(=O)=O)ccc1NC(=O)COc1ccc(Cl)cc1NC(=O)c1ccc(Cl)c(Cl)c1,138
6,Cc1cc(S(N)(=O)=O)ccc1NC(=O)COc1ccc(Cl)cc1NC(=O)c1cc(Cl)cc(Cl)c1,268
7,Cc1cc(S(N)(=O)=O)ccc1NC(=O)COc1ccc(Cl)cc1NC(=O)c1cc(Cl)cc(Br)c1,4.11
8,Cc1cc(S(N)(=O)=O)ccc1NC(=O)COc1ccc(Cl)cc1NC(=O)c1cc(Br)cc(Br)c1,64.7
9,Cc1cc(S(N)(=O)=O)ccc1NC(=O)COc1ccc(Cl)cc1NC(=O)c1cc(Cl)cc(C#N)c1,454
10,Cc1cc(S(N)(=O)=O)ccc1NC(=O)COc1ccc(Cl)cc1NC(=O)/C=C/c1ccccc1,1.06
11,Cc1cc(S(N)(=O)=O)ccc1NC(=O)COc1ccc(Cl)cc1NC(=O)Cc1c(Cl)cccc1Cl,> 1.49
12,Cc1cc(S(N)(=O)=O)ccc1NC(=O)COc1ccc(Cl)cc1NC(=O)c1cccc2ccccc12,> 17.7
13,Cc1cc(S(N)(=O)=O)ccc1NC(=O)COc1ccc(Cl)cc1NC(=O)c1ccc2ccccc2c1,4.22
14,Cc1cn([C@H]2C[C@H](N=[N+]=[N-])[C@@H](CO)O2)c(=O)[nH]c1=O [ZIDOVUDINE],216000

# System: Human immunodeficiency virus 1
# Assay: Antiviral activity against HIV1 A17 harbouring RT K103N/Y181C mutant infected in human C8166 cells assessed as protection against virus-induced cytopathic effect after 3 days by syncytium reduction assay
# Format: functional, organism-based
# Conditions: Human immunodeficiency virus 1, A17, C8166, 72 h
# Procedure, shortened: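 C8166 cells (4 × 10⁵/mL) infected at M.O.I 0.06 in the presence of various compound concentrations; cultured 3 days, syncytia (multinucleated giant cells) scored under inverted microscope; EC50 = concentration blocking syncytia formation by 50%. AZT and GW678248 as drug controls. Mean of at least two separate experiments.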
row,Structure (SMILES),EC50 [µM]
1,Cc1ccc(C(=O)Nc2cc(Cl)ccc2OCC(=O)Nc2ccc(S(N)(=O)=O)cc2C)cc1C,0.1
2,Cc1cc(C)cc(C(=O)Nc2cc(Cl)ccc2OCC(=O)Nc2ccc(S(N)(=O)=O)cc2C)c1,0.33
3,Cc1cc(S(N)(=O)=O)ccc1NC(=O)COc1ccc(Cl)cc1NC(=O)c1ccc(Cl)cc1Cl,0.33
4,Cc1cc(S(N)(=O)=O)ccc1NC(=O)COc1ccc(Cl)cc1NC(=O)c1cc(Cl)ccc1Cl,0.42
5,Cc1cc(S(N)(=O)=O)ccc1NC(=O)COc1ccc(Cl)cc1NC(=O)c1ccc(Cl)c(Cl)c1,1.14
6,Cc1cc(S(N)(=O)=O)ccc1NC(=O)COc1ccc(Cl)cc1NC(=O)c1cc(Cl)cc(Cl)c1,0.27
7,Cc1cc(S(N)(=O)=O)ccc1NC(=O)COc1ccc(Cl)cc1NC(=O)c1cc(Cl)cc(Br)c1,27.8
8,Cc1cc(S(N)(=O)=O)ccc1NC(=O)COc1ccc(Cl)cc1NC(=O)c1cc(Br)cc(Br)c1,1.39
9,Cc1cc(S(N)(=O)=O)ccc1NC(=O)COc1ccc(Cl)cc1NC(=O)c1cc(Cl)cc(C#N)c1,0.29
10,Cc1cc(S(N)(=O)=O)ccc1NC(=O)COc1ccc(Cl)cc1NC(=O)/C=C/c1ccccc1,154
11,Cc1cc(S(N)(=O)=O)ccc1NC(=O)COc1ccc(Cl)cc1NC(=O)Cc1c(Cl)cccc1Cl,241
12,Cc1cc(S(N)(=O)=O)ccc1NC(=O)COc1ccc(Cl)cc1NC(=O)c1cccc2ccccc12,21.5
13,Cc1cc(S(N)(=O)=O)ccc1NC(=O)COc1ccc(Cl)cc1NC(=O)c1ccc2ccccc2c1,8.91

# Target: Human immunodeficiency virus type 1 reverse transcriptase (Human immunodeficiency virus 1, UniProt Q72547)
# Assay: Inhibition of wild type HIV1 reverse transcriptase activity using poly (rA)/oligo (dT)15 homopolymer template after 1 hr by ELISA
# Conditions: not given
# Procedure, shortened: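 Wild-type RT; oligo(dT) immobilized on plates, poly(rA) template, biotin-11-dUTP incorporation. Reaction: 50 mM Tris-HCl pH 8.3, 3 mM MgCl2, 75 mM KCl, 5 mM DTT, 0.13 mg/mL BSA, […]; 37 °C, 1 h. Detection by streptavidin-alkaline phosphatase and PNPP (30 min, 37 °C), stopped with 0.5 M NaOH.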
row,Structure (SMILES),IC50 [µM]
1,Cc1ccc(C(=O)Nc2cc(Cl)ccc2OCC(=O)Nc2ccc(S(N)(=O)=O)cc2C)cc1C,0.00114
2,Cc1cc(S(N)(=O)=O)ccc1NC(=O)COc1ccc(Cl)cc1NC(=O)c1cc(Cl)cc(C#N)c1,0.00205

# System: Human immunodeficiency virus 2
# Assay: Antiviral activity against HIV2 ROD infected in human C8166 cells assessed as protection against virus-induced cytopathic effect after 3 days by syncytium reduction assay
# Format: functional, organism-based
# Conditions: Human immunodeficiency virus 2, ISOLATE ROD, C8166, 72 h
# Procedure, shortened: as §1
row,Structure (SMILES),EC50 [µM]
1,Cc1ccc(C(=O)Nc2cc(Cl)ccc2OCC(=O)Nc2ccc(S(N)(=O)=O)cc2C)cc1C,4.37
2,Cc1cc(C)cc(C(=O)Nc2cc(Cl)ccc2OCC(=O)Nc2ccc(S(N)(=O)=O)cc2C)c1,25.9
3,Cc1cc(S(N)(=O)=O)ccc1NC(=O)COc1ccc(Cl)cc1NC(=O)c1ccc(Cl)cc1Cl,14.4
4,Cc1cc(S(N)(=O)=O)ccc1NC(=O)COc1ccc(Cl)cc1NC(=O)c1cc(Cl)ccc1Cl,21.6
5,Cc1cc(S(N)(=O)=O)ccc1NC(=O)COc1ccc(Cl)cc1NC(=O)c1ccc(Cl)c(Cl)c1,55.5
6,Cc1cc(S(N)(=O)=O)ccc1NC(=O)COc1ccc(Cl)cc1NC(=O)c1cc(Cl)cc(Cl)c1,18
7,Cc1cc(S(N)(=O)=O)ccc1NC(=O)COc1ccc(Cl)cc1NC(=O)c1cc(Cl)cc(Br)c1,61.5
8,Cc1cc(S(N)(=O)=O)ccc1NC(=O)COc1ccc(Cl)cc1NC(=O)c1cc(Br)cc(Br)c1,56.5
9,Cc1cc(S(N)(=O)=O)ccc1NC(=O)COc1ccc(Cl)cc1NC(=O)c1cc(Cl)cc(C#N)c1,23.2
10,Cc1cc(S(N)(=O)=O)ccc1NC(=O)COc1ccc(Cl)cc1NC(=O)/C=C/c1ccccc1,77.5
11,Cc1cc(S(N)(=O)=O)ccc1NC(=O)COc1ccc(Cl)cc1NC(=O)Cc1c(Cl)cccc1Cl,160
12,Cc1cc(S(N)(=O)=O)ccc1NC(=O)COc1ccc(Cl)cc1NC(=O)c1cccc2ccccc12,97.7
13,Cc1cc(S(N)(=O)=O)ccc1NC(=O)COc1ccc(Cl)cc1NC(=O)c1ccc2ccccc2c1,31.6

# System: C8166
# Assay: Cytotoxicity against human C8166 cells assessed as decrease in cell viability by MTT assay
# Format: functional
# Conditions: not given
# Procedure, shortened: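 Uninfected C8166 cells exposed to compound; viability read by MTT colorimetric assay at A570/630. CC50, the concentration reducing viable cells by 50%, taken from dose-response curve. Mean of at least two separate experiments.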
row,Structure (SMILES),CC50 [µM]
1,Cc1ccc(C(=O)Nc2cc(Cl)ccc2OCC(=O)Nc2ccc(S(N)(=O)=O)cc2C)cc1C,84.1
2,Cc1cc(C)cc(C(=O)Nc2cc(Cl)ccc2OCC(=O)Nc2ccc(S(N)(=O)=O)cc2C)c1,36.5
3,Cc1cc(S(N)(=O)=O)ccc1NC(=O)COc1ccc(Cl)cc1NC(=O)c1ccc(Cl)cc1Cl,61.1
4,Cc1cc(S(N)(=O)=O)ccc1NC(=O)COc1ccc(Cl)cc1NC(=O)c1cc(Cl)ccc1Cl,42.1
5,Cc1cc(S(N)(=O)=O)ccc1NC(=O)COc1ccc(Cl)cc1NC(=O)c1ccc(Cl)c(Cl)c1,158
6,Cc1cc(S(N)(=O)=O)ccc1NC(=O)COc1ccc(Cl)cc1NC(=O)c1cc(Cl)cc(Cl)c1,72.4
7,Cc1cc(S(N)(=O)=O)ccc1NC(=O)COc1ccc(Cl)cc1NC(=O)c1cc(Cl)cc(Br)c1,114
8,Cc1cc(S(N)(=O)=O)ccc1NC(=O)COc1ccc(Cl)cc1NC(=O)c1cc(Br)cc(Br)c1,89.7
9,Cc1cc(S(N)(=O)=O)ccc1NC(=O)COc1ccc(Cl)cc1NC(=O)c1cc(Cl)cc(C#N)c1,131
10,Cc1cc(S(N)(=O)=O)ccc1NC(=O)COc1ccc(Cl)cc1NC(=O)/C=C/c1ccccc1,163
11,Cc1cc(S(N)(=O)=O)ccc1NC(=O)COc1ccc(Cl)cc1NC(=O)Cc1c(Cl)cccc1Cl,> 359
12,Cc1cc(S(N)(=O)=O)ccc1NC(=O)COc1ccc(Cl)cc1NC(=O)c1cccc2ccccc12,> 382
13,Cc1cc(S(N)(=O)=O)ccc1NC(=O)COc1ccc(Cl)cc1NC(=O)c1ccc2ccccc2c1,37.6
14,Cc1cn([C@H]2C[C@H](N=[N+]=[N-])[C@@H](CO)O2)c(=O)[nH]c1=O [ZIDOVUDINE],4910

# System: not listed separately
# Assay: Therapeutic index, ratio of CC50 for human C8166 cells to EC50 for wild type HIV1 3B infected in human C8166 cells
# Format: cell-based
# Conditions: C8166 cells infected with wild type HIV1 3B, read-out: Ratio CC50/EC50
# Procedure, shortened: as §2
row,Structure (SMILES),selectivity ratio
1,Cc1ccc(C(=O)Nc2cc(Cl)ccc2OCC(=O)Nc2ccc(S(N)(=O)=O)cc2C)cc1C,261000
2,Cc1cc(C)cc(C(=O)Nc2cc(Cl)ccc2OCC(=O)Nc2ccc(S(N)(=O)=O)cc2C)c1,31300
3,Cc1cc(S(N)(=O)=O)ccc1NC(=O)COc1ccc(Cl)cc1NC(=O)c1ccc(Cl)cc1Cl,20600
4,Cc1cc(S(N)(=O)=O)ccc1NC(=O)COc1ccc(Cl)cc1NC(=O)c1cc(Cl)ccc1Cl,18000
5,Cc1cc(S(N)(=O)=O)ccc1NC(=O)COc1ccc(Cl)cc1NC(=O)c1ccc(Cl)c(Cl)c1,3060
6,Cc1cc(S(N)(=O)=O)ccc1NC(=O)COc1ccc(Cl)cc1NC(=O)c1cc(Cl)cc(Cl)c1,271000
7,Cc1cc(S(N)(=O)=O)ccc1NC(=O)COc1ccc(Cl)cc1NC(=O)c1cc(Cl)cc(Br)c1,37
8,Cc1cc(S(N)(=O)=O)ccc1NC(=O)COc1ccc(Cl)cc1NC(=O)c1cc(Br)cc(Br)c1,1950
9,Cc1cc(S(N)(=O)=O)ccc1NC(=O)COc1ccc(Cl)cc1NC(=O)c1cc(Cl)cc(C#N)c1,136000
10,Cc1cc(S(N)(=O)=O)ccc1NC(=O)COc1ccc(Cl)cc1NC(=O)/C=C/c1ccccc1,2
11,Cc1cc(S(N)(=O)=O)ccc1NC(=O)COc1ccc(Cl)cc1NC(=O)Cc1c(Cl)cccc1Cl,> 2
12,Cc1cc(S(N)(=O)=O)ccc1NC(=O)COc1ccc(Cl)cc1NC(=O)c1cccc2ccccc12,> 3500
13,Cc1cc(S(N)(=O)=O)ccc1NC(=O)COc1ccc(Cl)cc1NC(=O)c1ccc2ccccc2c1,373
14,Cc1cn([C@H]2C[C@H](N=[N+]=[N-])[C@@H](CO)O2)c(=O)[nH]c1=O [ZIDOVUDINE],422000
